{"source": "paper PMC10213863", "about": "(Cell Reports Medicine, 2023)", "key": {"murine TLR7": {"molecular_target": "murine TLR7 (Mus musculus, UniProt P58681)", "assay": "Murine whole blood assay, ssRNA-induced IFN-α and TNF", "format": "cell-based", "summary_of_the_method": "(§1)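 Fresh human blood or 129/Sv mouse blood was taken into citrate and diluted 1:1 with RPMI1640. It was pre-incubated 30 min at 37°C, 5% CO2 with increasing concentrations of test compound or 0.25% v/v DMSO (final). Blood was then stimulated with TLR agonists at doses from earlier work, or with R848 (3 μM), and cytokines were quantified. Viability was checked by ATPlite luminescence.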"}, "NOD1": {"molecular_target": "NOD1 (Homo sapiens, UniProt Q9Y239)", "sequence (Q9Y239 whole entry)": "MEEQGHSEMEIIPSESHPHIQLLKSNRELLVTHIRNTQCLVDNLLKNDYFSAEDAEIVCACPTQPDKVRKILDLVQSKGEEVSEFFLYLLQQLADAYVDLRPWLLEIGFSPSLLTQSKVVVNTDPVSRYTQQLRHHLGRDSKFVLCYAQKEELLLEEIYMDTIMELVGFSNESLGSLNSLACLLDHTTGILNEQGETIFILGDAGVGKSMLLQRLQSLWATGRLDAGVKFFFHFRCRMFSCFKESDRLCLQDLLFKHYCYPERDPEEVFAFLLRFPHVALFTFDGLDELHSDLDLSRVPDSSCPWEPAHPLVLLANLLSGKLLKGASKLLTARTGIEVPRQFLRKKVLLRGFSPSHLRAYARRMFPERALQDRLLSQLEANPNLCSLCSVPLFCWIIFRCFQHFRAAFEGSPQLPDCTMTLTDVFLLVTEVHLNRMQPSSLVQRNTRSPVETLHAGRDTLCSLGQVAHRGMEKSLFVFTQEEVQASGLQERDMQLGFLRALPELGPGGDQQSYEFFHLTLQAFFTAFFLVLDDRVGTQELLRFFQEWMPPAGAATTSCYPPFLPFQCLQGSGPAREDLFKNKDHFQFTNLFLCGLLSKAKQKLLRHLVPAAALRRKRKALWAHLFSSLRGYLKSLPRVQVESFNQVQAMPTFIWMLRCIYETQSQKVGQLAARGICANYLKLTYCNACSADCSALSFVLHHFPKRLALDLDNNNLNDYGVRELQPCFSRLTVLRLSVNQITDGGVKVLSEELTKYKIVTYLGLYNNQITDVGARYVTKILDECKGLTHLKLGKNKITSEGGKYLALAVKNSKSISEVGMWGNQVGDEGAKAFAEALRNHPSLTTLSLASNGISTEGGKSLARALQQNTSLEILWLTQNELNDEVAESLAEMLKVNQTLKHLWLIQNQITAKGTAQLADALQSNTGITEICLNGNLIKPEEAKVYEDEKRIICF", "assay": "Ramos Blue reporter B cell line, Tri-DAP stimulation", "format": "cell-based", "settings": "Ramos cells; up to 10 μM; n = 4, data not shown", "summary_of_the_method": "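Ramos Blue B reporter cells were pre-treated 30 min at 37°C, 5% CO2 with increasing concentrations of test compound or 0.25% v/v DMSO. They were then stimulated with the respective agonist, and reporter activity was read.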"}, "TLR7 [1]": {"molecular_target": "T1, TLR7 (Mus musculus, UniProt P58681)", "T1 sequence (P58681 27-1050)": "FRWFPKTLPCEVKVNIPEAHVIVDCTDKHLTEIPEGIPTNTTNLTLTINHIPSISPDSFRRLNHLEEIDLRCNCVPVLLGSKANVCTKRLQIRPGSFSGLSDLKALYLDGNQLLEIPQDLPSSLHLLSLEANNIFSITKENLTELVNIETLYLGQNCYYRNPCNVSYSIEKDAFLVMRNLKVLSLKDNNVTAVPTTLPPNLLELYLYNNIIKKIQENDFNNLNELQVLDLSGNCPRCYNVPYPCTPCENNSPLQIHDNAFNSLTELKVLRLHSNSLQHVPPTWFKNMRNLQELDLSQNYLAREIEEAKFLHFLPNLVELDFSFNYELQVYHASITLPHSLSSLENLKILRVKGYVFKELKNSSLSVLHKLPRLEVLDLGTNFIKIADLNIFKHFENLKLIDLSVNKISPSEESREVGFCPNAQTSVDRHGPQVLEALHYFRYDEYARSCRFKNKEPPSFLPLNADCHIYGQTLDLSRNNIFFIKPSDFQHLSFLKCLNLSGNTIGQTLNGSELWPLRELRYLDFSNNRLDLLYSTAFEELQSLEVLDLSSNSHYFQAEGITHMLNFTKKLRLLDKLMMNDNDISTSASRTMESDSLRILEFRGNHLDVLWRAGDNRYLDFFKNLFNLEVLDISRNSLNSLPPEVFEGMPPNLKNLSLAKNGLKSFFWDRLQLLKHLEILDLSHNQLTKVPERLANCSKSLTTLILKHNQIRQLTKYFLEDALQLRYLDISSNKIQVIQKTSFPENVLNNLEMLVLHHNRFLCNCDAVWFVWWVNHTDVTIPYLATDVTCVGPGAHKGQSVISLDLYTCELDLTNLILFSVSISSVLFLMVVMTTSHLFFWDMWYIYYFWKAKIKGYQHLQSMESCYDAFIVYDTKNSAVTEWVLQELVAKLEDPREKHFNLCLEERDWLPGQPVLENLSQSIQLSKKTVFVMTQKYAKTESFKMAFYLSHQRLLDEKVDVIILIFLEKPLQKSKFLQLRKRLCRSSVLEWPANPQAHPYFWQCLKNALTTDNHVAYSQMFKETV", "assay": "Chronic TLR7 activation in vivo assay", "settings": "129/Sv mice; R848 plus MHV370 vs R848 plus vehicle", "summary_of_the_method": "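129/Sv mice (5 per group) received R848 i.p. at 2.5 mg/kg daily for 14 days. From day 7, groups were dosed orally b.i.d. with test compound at 15 mg/kg or with vehicle. Naive mice served as reference. Blood RNA-seq counts were filtered (≥10 counts per million in ≥4 samples) and TMM-normalized in edgeR. Differential expression was analysed with limma.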"}, "TLR7 [2]": {"molecular_target": "T2, TLR7 (Homo sapiens, UniProt Q9NYK1)", "T2 sequence (Q9NYK1 27-1049)": "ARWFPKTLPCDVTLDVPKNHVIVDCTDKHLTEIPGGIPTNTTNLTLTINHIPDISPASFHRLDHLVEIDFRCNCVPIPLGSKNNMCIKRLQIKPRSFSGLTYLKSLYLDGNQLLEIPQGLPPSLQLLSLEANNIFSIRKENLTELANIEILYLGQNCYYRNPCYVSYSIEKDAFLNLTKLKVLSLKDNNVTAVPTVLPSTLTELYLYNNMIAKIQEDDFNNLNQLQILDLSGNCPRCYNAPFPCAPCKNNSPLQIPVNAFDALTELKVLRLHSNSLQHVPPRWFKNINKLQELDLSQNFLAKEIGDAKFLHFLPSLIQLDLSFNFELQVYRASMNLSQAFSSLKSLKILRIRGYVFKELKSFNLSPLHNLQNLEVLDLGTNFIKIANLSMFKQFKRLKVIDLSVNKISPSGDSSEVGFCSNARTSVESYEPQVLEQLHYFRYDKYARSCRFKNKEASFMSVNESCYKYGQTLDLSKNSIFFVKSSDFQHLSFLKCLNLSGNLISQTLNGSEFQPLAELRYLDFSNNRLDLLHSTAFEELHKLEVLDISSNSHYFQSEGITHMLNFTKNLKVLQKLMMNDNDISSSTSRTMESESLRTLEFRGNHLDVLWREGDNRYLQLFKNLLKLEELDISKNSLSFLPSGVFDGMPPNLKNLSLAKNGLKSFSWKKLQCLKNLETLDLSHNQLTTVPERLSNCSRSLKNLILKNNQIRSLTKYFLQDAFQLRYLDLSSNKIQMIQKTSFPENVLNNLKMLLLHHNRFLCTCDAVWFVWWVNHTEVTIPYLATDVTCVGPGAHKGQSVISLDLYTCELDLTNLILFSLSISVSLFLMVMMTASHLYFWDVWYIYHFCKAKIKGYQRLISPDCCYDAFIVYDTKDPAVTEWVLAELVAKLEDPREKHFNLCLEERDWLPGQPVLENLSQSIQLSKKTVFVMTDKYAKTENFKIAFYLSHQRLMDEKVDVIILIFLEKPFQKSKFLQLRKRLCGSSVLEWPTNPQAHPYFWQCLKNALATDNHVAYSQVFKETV", "assay": "HEK293-NFkB-luciferase reporter cells transfected with TLR7, R848 stimulation", "format": "cell-based", "settings": "IC50, TLR7 response in HEK transfectants, mean ± SD", "summary_of_the_method": "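HEK293-NFkB-luciferase cells stably expressing HA-tagged human TLR7 or TLR8 were pre-treated 60 min at 37°C, 5% CO2 with increasing concentrations of test compound or 0.25% v/v DMSO. They were then stimulated 6 h with R848: 0.3 μM for TLR7, 4 μM for TLR8. Luciferase activity […] was read by Bright-Glo luminescence.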"}, "TLR7 [3]": {"molecular_target": "T2, TLR7", "assay": "Human whole blood assay, ssRNA-IFN-α", "format": "cell-based", "summary_of_the_method": "as §1"}}, "note": "Where “and” joins values, the source holds several entries; their conditions need not be identical. Identical values can stand only once.", "data": [{"smiles": "Cc1cc(N2CCc3c(c(C)nn3CC34CCC(NC(=O)[C@@H]5COCCN5)(CC3)CC4)C2)c2cnn(C)c2n1", "note": "[MHV370, (S)-N-(4-((5-(1,6-dimethyl-1H-pyrazolo[3,4-b]pyridin-4-yl)-3-methyl-4,5,6,7-tetrahydro-1H-pyrazolo[4,3-c]pyridin-1-yl)methyl)bicyclo[2.2.2]octan-1-yl)morpholine-3-carboxamide]", "values": [{"measurement": "IC50", "setting": "murine TLR7; IC50, TLR7 (ssRNA-IFN-α), mouse blood, mean ± SEM (n)", "value": "58 ± 10", "unit": "nM"}, {"measurement": "potency on mouse whole blood relative to human whole blood (fold lower)", "setting": "murine TLR7; mouse vs human whole blood", "value": "about 10 fold"}, {"measurement": "interference with NOD1-driven activity", "setting": "NOD1", "value": "did not interfere"}, {"measurement": "inflammatory pathways (ISGs, TLR and TNF pathways), gene set enrichment in blood", "setting": "TLR7 [1]", "value": "all downregulated"}, {"measurement": "IC50", "setting": "TLR7 [2]", "value": "1 nM and 1.1 nM"}, {"measurement": "IC50", "setting": "TLR7 [3]", "value": "8.4 ± 1", "unit": "nM"}]}]}
